We go through seven compounds from ChEMBL document CHEMBL1150813, “Triterpene saponins from Vietnamese ginseng (Panax vietnamensis) and their hepatocytoprotective activity” (J Nat Prod, 2001).

Some results are limits rather than exact numbers.

What is called IC50 is the concentration at which inhibition is half-maximal. Higher therefore signals weaker potency.

Assay type in all cases: functional
Assay [1] has as its system Hepatocyte. The experiment in a line: Hepatoprotective activity in mouse hepatocytes assessed protection against D-galactosamine/TNFalpha-induced cell death at 50 uM administered before 30 mins of TNFalpha challenge measured after 18 hrs. The method, boiled down: (§1)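 Primary mouse hepatocytes, isolated by collagenase perfusion, were cultured in William's E medium with 10% calf serum, dexamethasone and insulin at 1.5×10^4 cells/well. TNF-α (100 ng/mL) was added 30 min later. Viability was read by MTT after 18 h. Values are mean ± SD, n = 4 (normal and control n = 8), with Student's t-test versus control.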

Assay [2] concerns Hepatocyte. Briefly: Hepatoprotective activity in mouse hepatocytes assessed inhibition of D-galactosamine/TNFalpha-induced cell death dosed administered before 30 mins of TNFalpha challenge measured after 18 hrs. The procedure, abridged:
as §1

Assay [3] deals with Hepatocyte. Briefly: Hepatoprotective activity in mouse hepatocytes assessed inhibition of D-galactosamine/TNFalpha-induced cell death at 50 uM administered before 30 mins of TNFalpha challenge measured after 18 hrs. The method, boiled down:
as §1

Assay [4] concerns Hepatocyte. Briefly: Hepatoprotective activity against D-galactosamine/TNFalpha-induced cell death in mouse hepatocytes assessed cell survival rate at 50 uM administered before 30 mins of TNFalpha challenge measured after 18 hrs by MTT assay. The method, boiled down:
as §1
On the technique in general: Tetrazolium assays rely on reduction of a dye to a coloured formazan, in cell work by metabolically active cells.

Assay [5] deals with Hepatocyte. Briefly: Hepatoprotective activity against D-galactosamine/TNFalpha-induced cell death in mouse hepatocytes assessed cell survival rate at 25 uM administered before 30 mins of TNFalpha challenge measured after 18 hrs by MTT assay. The method, boiled down: as §1
For assay [6], the system named is Hepatocyte. Briefly: Hepatoprotective activity in mouse hepatocytes assessed inhibition of D-galactosamine/TNFalpha-induced cell death at 100 uM administered before 30 mins of TNFalpha challenge measured after 18 hrs. The method, boiled down:
as §1

Assay [7] deals with Hepatocyte. The experiment in a line: Hepatoprotective activity in mouse hepatocytes assessed protection against D-galactosamine/TNFalpha-induced cell death at 100 uM administered before 30 mins of TNFalpha challenge measured after 18 hrs. The method, boiled down: as §1
Assay [8] concerns Hepatocyte. The experiment in a line: Hepatoprotective activity against D-galactosamine/TNFalpha-induced cell death in mouse hepatocytes assessed cell survival rate at 100 uM administered before 30 mins of TNFalpha challenge measured after 18 hrs by MTT assay. The procedure, abridged: as §1
Assay [9] concerns Hepatocyte. The experiment in a line: Hepatoprotective activity in mouse hepatocytes assessed protection against D-galactosamine/TNFalpha-induced cell death at 25 uM administered before 30 mins of TNFalpha challenge measured after 18 hrs. The method, boiled down: as §1
Assay [10] relates to Hepatocyte. The experiment in a line: Hepatoprotective activity against D-galactosamine/TNFalpha-induced cell death in mouse hepatocytes assessed cell survival rate at 12.5 uM administered before 30 mins of TNFalpha challenge measured after 18 hrs by MTT assay. The procedure, abridged: as §1
Assay [11] has as its system Hepatocyte. The experiment in a line: Hepatoprotective activity in mouse hepatocytes assessed inhibition of D-galactosamine/TNFalpha-induced cell death at 25 uM administered before 30 mins of TNFalpha challenge measured after 18 hrs. The method, boiled down: as §1
In assay [12] the test system is Hepatocyte. Briefly: Hepatoprotective activity in mouse hepatocytes assessed protection against D-galactosamine/TNFalpha-induced cell death at 12.5 uM administered before 30 mins of TNFalpha challenge measured after 18 hrs. The method, boiled down: as §1
The test system of assay [13] is Hepatocyte. The experiment in a line: Hepatoprotective activity in mouse hepatocytes assessed inhibition of D-galactosamine/TNFalpha-induced cell death at 12.5 uM administered before 30 mins of TNFalpha challenge measured after 18 hrs. The procedure, abridged: as §1
Assay [14] relates to Hepatocyte. Briefly: Hepatoprotective activity in mouse hepatocytes assessed inhibition of D-galactosamine/TNFalpha-induced cell death at 200 uM administered before 30 mins of TNFalpha challenge measured after 18 hrs. The procedure, abridged: as §1
The subject of assay [15] is Hepatocyte. Briefly: Hepatoprotective activity against D-galactosamine/TNFalpha-induced cell death in mouse hepatocytes assessed cell survival rate at 200 uM administered before 30 mins of TNFalpha challenge measured after 18 hrs by MTT assay. The procedure, abridged: as §1
In assay [16] the test system is Hepatocyte. Briefly: Hepatoprotective activity in mouse hepatocytes assessed protection against D-galactosamine/TNFalpha-induced cell death at 200 uM administered before 30 mins of TNFalpha challenge measured after 18 hrs. The method, boiled down:
as §1

For `CC(=O)OC[C@H]1O[C@@H](O[C@H]2C[C@]3(C)[C@H](C[C@@H](O)[C@@H]4[C@@H]([C@]5(C)CC[C@@H](C(C)(C)O)O5)CC[C@]43C)[C@@]3(C)CC[C@H](O)C(C)(C)[C@H]23)[C@H](O[C@@H]2O[C@H](C)[C@@H](O)[C@H](O)[C@@H]2O)[C@@H](O)[C@@H]1O` [VINA-GINSENOSIDE R1], the results for the Activity with Hepatocyte [1] and with Hepatocyte [7] were 29% and 71.5%, respectively. 47 µM corresponded to half-maximal inhibition with Hepatocyte [2] (IC50). For the same compound, the “inhibition (INH)” value with Hepatocyte [3] was 51.7%; with Hepatocyte [6], 89.8%. The values for the Survival with Hepatocyte [4], in the assay with Hepatocyte [5] and with Hepatocyte [8] were 45.6%, 33.1% and 57%, respectively.
`COc1cc(C2Oc3cc([C@H]4Oc5cc(O)cc(O)c5C(=O)[C@@H]4O)ccc3OC2CO)ccc1O` (stereo partly drawn) [SILIBININ]: the values for the Activity in the assay with Hepatocyte [1], with Hepatocyte [9] and in the assay with Hepatocyte [12] were 64.3%, 42.8% and 17.3%, respectively. Moreover, the results for the Survival with Hepatocyte [10], in the assay with Hepatocyte [4] and in the assay on Hepatocyte [5] were 43.1%, 75% and 60%, respectively. The “inhibition (INH)” value in the assay on Hepatocyte [11] was determined as 99.7%; in the assay on Hepatocyte [3] it was 149.7%; in the assay with Hepatocyte [13] it was 43.4%. Further, in the assay on Hepatocyte [2], the IC50 stood at 14 µM.
With `CC(C)(O)[C@@H]1CC[C@@](C)([C@H]2CC[C@]3(C)[C@@H]2[C@H](O)C[C@@H]2[C@@]4(C)CC[C@H](O)C(C)(C)[C@@H]4[C@@H](O[C@@H]4O[C@H](CO)[C@@H](O)[C@H](O)[C@H]4O[C@@H]4OC[C@@H](O)[C@H](O)[C@H]4O)C[C@]23C)O1` [MAJONOSIDE R2], the Activity in the assay with Hepatocyte [1] was 16%; with Hepatocyte [7], 19.3%; with Hepatocyte [16] it was 35.5%. In addition, the results for the “inhibition (INH)” value in the assay with Hepatocyte [14], with Hepatocyte [3] and in the assay with Hepatocyte [6] were 83.3%, 37.5% and 55.2%, respectively. This compound displayed an IC50 in the assay on Hepatocyte [2] of 82.4 µM. For the same compound, the Survival in the assay with Hepatocyte [4] is given as 41.1%; with Hepatocyte [15], 54.8%; in the assay with Hepatocyte [8], 46.4%.
On to `CC(C)=CCC[C@](C)(O[C@@H]1O[C@H](CO)[C@@H](O)[C@H](O)[C@H]1O)[C@H]1CC[C@]2(C)[C@@H]1[C@H](O)C[C@@H]1[C@@]3(C)CC[C@H](O)C(C)(C)[C@@H]3[C@@H](O[C@@H]3O[C@H](CO)[C@@H](O)[C@H](O)[C@H]3O)C[C@]12C` [GINSENOSIDE RG1], for which the Activity was 16.7% with Hepatocyte [1], 17.3% with Hepatocyte [7] and 26.2% in the assay with Hepatocyte [16]. The figures for the “inhibition (INH)” value with Hepatocyte [14], in the assay with Hepatocyte [3] and with Hepatocyte [6] were 61.4%, 39.3% and 40.6%, respectively. This compound registered an IC50 in the assay with Hepatocyte [2] of 111 µM. Also, the Survival in the assay with Hepatocyte [4] is 41.6%; in the assay with Hepatocyte [15], 48.3%; with Hepatocyte [8] it was 42%.
On to `CC(C)(O)[C@@H]1CC[C@@](C)([C@H]2CC[C@]3(C)[C@@H]2[C@H](O)C[C@@H]2[C@@]4(C)CC[C@H](O)C(C)(C)[C@@H]4[C@@H](O[C@@H]4O[C@H](CO)[C@@H](O)[C@H](O)[C@H]4O)C[C@]23C)O1`, for which the Activity with Hepatocyte [1] is recorded as 13.6%; in the assay on Hepatocyte [7], 26.8%; in the assay with Hepatocyte [16], 39%. Also, the “inhibition (INH)” value in the assay on Hepatocyte [14] is 91.5%; in the assay with Hepatocyte [3], 31.8%; in the assay on Hepatocyte [6], 62.8%. In addition, in the assay on Hepatocyte [2], inhibition was half-maximal at 74.8 µM (IC50). In addition, the Survival in the assay on Hepatocyte [4] is listed as 39.4%; in the assay with Hepatocyte [15], 57.2%; with Hepatocyte [8], 48.7%.
For `CC(C)(O)[C@@H]1CC[C@@](C)([C@H]2CC[C@]3(C)[C@@H]2[C@H](O)C[C@@H]2[C@@]4(C)CC[C@H](O)C(C)(C)[C@@H]4[C@@H](O)C[C@]23C)O1` [PROTOPANAXATRIOL OXIDE II], the figures for the Activity in the assay on Hepatocyte [1], in the assay on Hepatocyte [7] and with Hepatocyte [16] were 17.9%, 22.2% and 92.2%, respectively. The “inhibition (INH)” value with Hepatocyte [14] is 209.9%; with Hepatocyte [3] it was 34.5%; in the assay on Hepatocyte [6] it was 51.7%. In the assay with Hepatocyte [2], this compound had an IC50 of 74 µM. Further, the values for the Survival with Hepatocyte [4], in the assay on Hepatocyte [15] and in the assay with Hepatocyte [8] were 40.2%, 92.6% and 45.3%, respectively.
Turning to `CC1(C)[C@@H](O[C@H]2O[C@H](C(=O)O)[C@@H](O)[C@H](O)[C@H]2O[C@@H]2O[C@H](C(=O)O)[C@@H](O)[C@H](O)[C@H]2O)CC[C@]2(C)[C@H]3C(=O)C=C4[C@@H]5C[C@@](C)(C(=O)O)CC[C@]5(C)CC[C@@]4(C)[C@]3(C)CC[C@@H]12` [GLYCYRRHIZIN], the Activity turned out to be 1% with Hepatocyte [1], 4.8% in the assay with Hepatocyte [7] and 8.7% in the assay on Hepatocyte [16]. For the same compound, the “inhibition (INH)” value is reported as 20.3% with Hepatocyte [14], 11% in the assay on Hepatocyte [3] and 11.1% in the assay on Hepatocyte [6]. Also, in the assay on Hepatocyte [2], the IC50 is > 200 µM. Moreover, the Survival in the assay with Hepatocyte [4] is listed as 33%; with Hepatocyte [15], 36.2%; with Hepatocyte [8], 33.4%.
